Experimental data reported in ChEMBL document CHEMBL3044844, “Synthesis and antimicrobial evaluation of some novel 1,2,4-triazole and 1,3,4-thiadiazole derivatives” (2013).
Converted amounts (≈) assume the structure as drawn.

What was measured:
Format in all cases: functional
[1] = test system: Staphylococcus epidermidis; assay: Antibacterial activity against Staphylococcus epidermidis ATCC 12228 assessed as growth inhibition after 18 hr by CLSI broth microdilution method; settings: ATCC 12228, 18 h
Outline: (§1)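 Inoculum: 0.5 McFarland suspension (150 × 10^6 CFU/mL) in sterile 0.85 % NaCl, 2 μL into 198 μL Mueller–Hinton broth. Compound stocks in DMSO; twofold dilutions, final 0.24–1,000 μg/mL. Incubated 35 °C, 18 h; OD600 read. MIC taken as lowest concentration with no visible growth. Controls: compound-free broth with DMSO, and bacteria-free compound blanks.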

[2] = test system: Staphylococcus aureus; assay: Antibacterial activity against Staphylococcus aureus ATCC 25923 assessed as growth inhibition after 18 hr by CLSI broth microdilution method; settings: ATCC 25923, 18 h; outline: as §1
[3] = test system: Staphylococcus aureus; assay: Antibacterial activity against Staphylococcus aureus ATCC 6538 assessed as growth inhibition after 18 hr by CLSI broth microdilution method; settings: ATCC 6538, 18 h; outline: as §1
[4] = test system: Micrococcus luteus; assay: Antibacterial activity against Micrococcus luteus ATCC 10240 assessed as growth inhibition after 18 hr by CLSI broth microdilution method; settings: ATCC 10240, 18 h; outline: as §1
[5] = test system: Bacillus spizizenii; assay: Antibacterial activity against Bacillus subtilis subsp. spizizenii ATCC 6633 assessed as growth inhibition after 18 hr by CLSI broth microdilution method; settings: ATCC 6633, 18 h; outline: as §1
[6] = test system: Bacillus cereus; assay: Antibacterial activity against Bacillus cereus ATCC 10876 assessed as growth inhibition after 18 hr by CLSI broth microdilution method; settings: ATCC 10876, 18 h; outline: as §1

SMILES | MIC [1] | MIC [2] | MIC [3] | MIC [4] | MIC [5] | MIC [6]
COc1ccc(-n2c(S)nnc2CSc2nnc(-c3ccccc3)n2-c2ccccc2)cc1 | > 1000 µg/mL | 1000 µg/mL (≈ 2120 µM) | > 1000 µg/mL | > 1000 µg/mL | > 1000 µg/mL | 500 µg/mL (≈ 1060 µM)
O=C(CSc1nnc(-c2ccccc2)n1-c1ccccc1)NNC(=S)NC1CCCCC1 | > 1000 µg/mL | > 1000 µg/mL | > 1000 µg/mL | 1000 µg/mL (≈ 2140 µM) | 1000 µg/mL (≈ 2140 µM) | 1000 µg/mL (≈ 2140 µM)
CCOC(=O)NC(=S)NNC(=O)CSc1nnc(-c2ccccc2)n1-c1ccccc1 | 1000 µg/mL (≈ 2190 µM) | > 1000 µg/mL | > 1000 µg/mL | 1000 µg/mL (≈ 2190 µM) | 500 µg/mL (≈ 1100 µM) | 500 µg/mL (≈ 1100 µM)
c1ccc(CNc2nnc(CSc3nnc(-c4ccccc4)n3-c3ccccc3)s2)cc1 | 500 µg/mL (≈ 1100 µM) | 250 µg/mL (≈ 548 µM) |  | 125 µg/mL (≈ 274 µM) | 15.6 µg/mL (≈ 34.2 µM) | 
CO/N=C(\C(=O)N[C@@H]1C(=O)N2C(C(=O)O)=C(COC(N)=O)CS[C@H]12)c1ccco1 [CEFUROXIME] | 0.24 µg/mL (≈ 0.566 µM) | 0.49 µg/mL (≈ 1.15 µM) | 1.95 µg/mL (≈ 4.59 µM) | 0.49 µg/mL (≈ 1.15 µM) | 0.49 µg/mL (≈ 1.15 µM) | 62.5 µg/mL (≈ 147 µM)

The remaining lines, values ahead:

MIC [1] | MIC [2] | MIC [3] | MIC [4] | MIC [5] | MIC [6] | SMILES
> 1000 µg/mL | 1000 µg/mL (≈ 2260 µM) | > 1000 µg/mL | > 1000 µg/mL | > 1000 µg/mL | 500 µg/mL (≈ 1130 µM) | Sc1nnc(CSc2nnc(-c3ccccc3)n2-c2ccccc2)n1-c1ccccc1
500 µg/mL (≈ 991 µM) | 500 µg/mL (≈ 991 µM) | 1000 µg/mL (≈ 1980 µM) | 1000 µg/mL (≈ 1980 µM) | 500 µg/mL (≈ 991 µM) | 1000 µg/mL (≈ 1980 µM) | COc1ccc(CNC(=S)NNC(=O)CSc2nnc(-c3ccccc3)n2-c2ccccc2)cc1
125 µg/mL (≈ 256 µM) | 31.2 µg/mL (≈ 64 µM) | 250 µg/mL (≈ 512 µM) | 125 µg/mL (≈ 256 µM) | 250 µg/mL (≈ 512 µM) | 125 µg/mL (≈ 256 µM) | O=C(CSc1nnc(-c2ccccc2)n1-c1ccccc1)NNC(=S)NC(=O)c1ccccc1
1000 µg/mL (≈ 2460 µM) | 1000 µg/mL (≈ 2460 µM) | 1000 µg/mL (≈ 2460 µM) | 1000 µg/mL (≈ 2460 µM) | 1000 µg/mL (≈ 2460 µM) | 1000 µg/mL (≈ 2460 µM) | C=CCn1c(CSc2nnc(-c3ccccc3)n2-c2ccccc2)n[nH]c1=S
500 µg/mL (≈ 1110 µM) | 500 µg/mL (≈ 1110 µM) | 250 µg/mL (≈ 557 µM) | 250 µg/mL (≈ 557 µM) | 500 µg/mL (≈ 1110 µM) | 1000 µg/mL (≈ 2230 µM) | S=c1[nH]nc(CSc2nnc(-c3ccccc3)n2-c2ccccc2)n1C1CCCCC1
1000 µg/mL (≈ 2190 µM) | 1000 µg/mL (≈ 2190 µM) | 1000 µg/mL (≈ 2190 µM) | 1000 µg/mL (≈ 2190 µM) | > 1000 µg/mL | > 1000 µg/mL | S=c1[nH]nc(CSc2nnc(-c3ccccc3)n2-c2ccccc2)n1Cc1ccccc1
> 1000 µg/mL | > 1000 µg/mL | 1000 µg/mL (≈ 2050 µM) | > 1000 µg/mL | > 1000 µg/mL | > 1000 µg/mL | COc1ccc(Cn2c(CSc3nnc(-c4ccccc4)n3-c3ccccc3)n[nH]c2=S)cc1
